According to ChEMBL document CHEMBL1156223, “Hydroxy cycloalkyl fused pyridone carboxylic acid M(1) positive allosteric modulators” (Bioorg Med Chem Lett, 2010):
Activity calls are given as the source filed them. The rule behind the calls is not given here.

Assays:
[1] = target: T1, Muscarinic acetylcholine receptor M1 (Homo sapiens) (UniProt P11229); assay: Agonist activity at human muscarinic M1 receptor expressed in CHO cells assessed as inflection point for increase of EC20 of acetylcholine-induced calcium mobilization by FLIPR assay; assay type: functional, cell-based
T1 sequence (whole entry): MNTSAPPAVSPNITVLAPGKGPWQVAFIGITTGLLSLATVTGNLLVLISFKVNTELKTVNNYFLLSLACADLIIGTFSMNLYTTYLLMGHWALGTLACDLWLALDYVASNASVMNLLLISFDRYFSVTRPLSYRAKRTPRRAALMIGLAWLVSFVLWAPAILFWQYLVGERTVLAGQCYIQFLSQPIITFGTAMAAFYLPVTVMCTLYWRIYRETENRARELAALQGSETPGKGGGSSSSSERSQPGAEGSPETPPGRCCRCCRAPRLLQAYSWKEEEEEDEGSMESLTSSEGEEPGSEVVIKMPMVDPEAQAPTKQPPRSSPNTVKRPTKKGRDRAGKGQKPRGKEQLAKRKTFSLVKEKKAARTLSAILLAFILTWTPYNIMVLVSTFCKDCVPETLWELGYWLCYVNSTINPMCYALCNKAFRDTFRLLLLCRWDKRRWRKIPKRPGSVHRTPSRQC
How it was run: (§1)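 Potency given as inflection point (IP); percent max is the response to compound plus EC20 acetylcholine relative to the maximal acetylcholine effect. Values averaged from at least two experiments; interassay variability ±30% for IP.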

[2] = target: T1, Muscarinic acetylcholine receptor M1 (Homo sapiens); assay: Agonist activity at human muscarinic M1 receptor expressed in CHO cells assessed as increase in EC20 of concentration acetylcholine-induced calcium mobilization by FLIPR assay relative to acetylcholine; assay type: functional, cell-based; how it was run: as §1
Mus musculus = assay: Inhibition of scopolamine-induced memory impairment in ip dosed mouse relative to control; assay type: functional, organism-based
How it was run: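 Mouse contextual fear conditioning (episodic memory model): scopolamine given before exposure to a novel environment to block the new association. Test compound dosed ip at three doses; reversal judged against scopolamine-alone mice. Plasma levels sampled at the 3 mpk dose.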

Cerebrospinal fluid = assay: Drug level in Sprague-Dawley rat CSF at 10 mg/kg, po; conditions: read-out: Drug uptake, in vivo
[3] = Apparent permeability of the compound; conditions: not told
Brain = assay: Drug level in Sprague-Dawley rat brain at 10 mg/kg, po; conditions: read-out: Drug uptake, in vivo
Plasma = assay: Drug levell in Sprague-Dawley rat plasma at 10 mg/kg, po; conditions: read-out: Cp, in vivo
[4] = Ratio of drug levell in brain to plasma in Sprague-Dawley rat at 10 mg/kg, po

SMILES | Activity [1] [nM] | Activity [2] [%] | further results
Nc1cccc(-c2ccc(Cn3cc(C(=O)O)c(=O)c4c3CCCC4O)nc2)c1 (stereo not drawn) | 420 |  | 
O=C(O)c1cn(Cc2ccc(-c3ccc(F)cc3)cn2)c2c(c1=O)C(O)CCC2 (stereo not drawn) | 1100 |  | 
O=C(O)c1cn(Cc2ccc(-c3ccccc3)cc2)c2ccccc2c1=O | 212 | 92 | 
O=C(O)c1cn(Cc2ccc(-c3ccccc3)cc2)c2c(c1=O)CCCC2=O | 4890 | 70 | 
O=C(O)c1cn(Cc2ccc(-n3cccn3)cc2)c2c(c1=O)C(O)CCC2 (stereo not drawn) | 1370 |  | 
O=C(O)c1cn(Cc2ccc(-c3ccccc3)cc2)c2c(c1=O)CCCC2 | 751 | 91 | 
CN(C)c1ccc(-c2ccc(Cn3cc(C(=O)O)c(=O)c4c3CCCC4O)cc2)cn1 (stereo not drawn) | 1100 |  | 
Cn1cc(-c2ccc(Cn3cc(C(=O)O)c(=O)c4c3CCCC4O)cc2)cn1 (stereo not drawn) | 908 |  | concentration (Cerebrospinal fluid): 110 nM; Papp [3]: 19 ×10⁻⁶ cm/s; concentration (Brain): 368 nM; concentration (Plasma): 26700 nM; Kp [4]: 0.01
O=C(O)c1cn(Cc2ccc(-n3ccnc3)cc2)c2c(c1=O)C(O)CCC2 (stereo not drawn) | 2500 |  | 
O=C(O)c1cn(Cc2ccc(-c3ccccc3)cc2)c2c(c1=O)C(=O)CCC2 | 800 | 94 | 
O=C(O)c1cn(Cc2ccc(-c3ccccc3)cc2)c2c(c1=O)CCCC2O (stereo not drawn) | 8190 | 59 | 
O=C(O)c1cn(Cc2ccc(-c3ccccc3)cc2)c2c(c1=O)CCC2 | 810 | 99 | 

Now from value to molecule, other results behind:

Activity [1] [nM] | Activity [2] [%] | SMILES | further results
1100 | 90 | COC1CCCc2c1c(=O)c(C(=O)O)cn2Cc1ccc(-c2ccccc2)cc1 (stereo not drawn) | 
1390 |  | COc1ccc(-c2ccc(Cn3cc(C(=O)O)c(=O)c4c3CCCC4O)cc2)cc1 (stereo not drawn) | 
320 |  | COc1ccc(-c2ccc(Cn3cc(C(=O)O)c(=O)c4c3CCCC4O)cc2)cn1 (stereo not drawn) | 
410 |  | COc1cccc(-c2ccc(Cn3cc(C(=O)O)c(=O)c4c3CCCC4O)cc2)c1 (stereo not drawn) | 
 | 99 | O=C(O)c1cn(Cc2ccc(-c3ccccc3)cc2)c2c(c1=O)C(O)CCC2 (stereo not drawn) | inhibition (Mus musculus): Active
2420 |  | Nc1ccc(-c2ccc(Cn3cc(C(=O)O)c(=O)c4c3CCCC4O)cc2)cn1 (stereo not drawn) | 
340 |  | O=C(O)c1cn(Cc2ccc(-c3ccc(Cl)cc3)cc2)c2c(c1=O)C(O)CCC2 (stereo not drawn) | 
750 |  | O=C(O)c1cn(Cc2ccc(-c3ccoc3)cc2)c2c(c1=O)C(O)CCC2 (stereo not drawn) | 
1400 |  | O=C(O)c1cn(Cc2ccc(-c3ccccc3Cl)cc2)c2c(c1=O)C(O)CCC2 (stereo not drawn) | 
14800 |  | O=C(O)c1cn(Cc2ccc(-c3ccc(F)nc3)cc2)c2c(c1=O)C(O)CCC2 (stereo not drawn) | 
340 |  | O=C(O)c1cn(Cc2ccc(-c3cccc(Cl)c3)cc2)c2c(c1=O)C(O)CCC2 (stereo not drawn) | 
2640 |  | O=C(O)c1cn(Cc2ccc(-c3ccsc3)cc2)c2c(c1=O)C(O)CCC2 (stereo not drawn) | 
3100 |  | COc1ccccc1-c1ccc(Cn2cc(C(=O)O)c(=O)c3c2CCCC3O)cc1 (stereo not drawn) | 
